Measurements from ChEMBL document CHEMBL1133655, “Preparation and biological activity of amino acid and peptide conjugates of antitumor hydroxymethylacylfulvene” (J Med Chem, 2000).
pIC50: −log10 of the molar value. Peptide text beside a SMILES is read from it. * marks the point of attachment. X1 = CC1=C(C*)C2=C(C)C3(CC3)[C@@](C)(O)C(=O)C2=C1

Assay: Concentration required for 50% toxicity in metastatic lung carcinoma (MV522) cells.
Conditions: Homo sapiens
How it was run: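 Compounds held as 1 mg/mL DMSO stock, diluted in 20% DMSO/phosphate-buffered saline just before addition to MV 522 cultures; controls got equal DMSO/PBS. After 48 h incubation, cells were washed, stained with trypan blue and counted. Counts were reported as corresponding closely with colony-forming assay values.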

Row | Structure (SMILES) | pIC50
1 | CC1=C(CSCC[C@H](N)C(=O)O)C2=C(C)C3(CC3)[C@@](C)(O)C(=O)C2=C1 | < 4.30
2 | CC1=C(CSCC(N)C(=O)O)C2=C(C)C3(CC3)[C@@](C)(O)C(=O)C2=C1 (stereo partly specified) | 4.53
3 | CC1=C(CSCC(NC(=O)CCC(N)C(=O)O)C(=O)NCC(=O)O)C2=C(C)C3(CC3)[C@@](C)(O)C(=O)C2=C1 (stereo partly specified) | 4.81
4 | CC(=O)NC(CSCC1=C(C)C=C2C(=O)[C@](C)(O)C3(CC3)C(C)=C21)C(=O)N[C@@H](C)c1ccccc1 (stereo partly specified) | 5.60
5 | CC1=C2C(=C[C@@](C)(CO)C2O)C(=O)[C@](C)(O)C12CC2 (stereo partly specified) | 7.14
6 | CC(=O)N[C@@H](CSCC1=C(C)C=C2C(=O)[C@](C)(O)C3(CC3)C(C)=C21)C(=O)N[C@@H](Cc1ccccc1)C(=O)NCC(=O)N[C@@H](CC(C)C)C(=O)O (Ac-C(X1)FGL-OH) | 4.43
7 | CC(=O)N[C@@H](CSCC1=C(C)C=C2C(=O)[C@](C)(O)C3(CC3)C(C)=C21)C(=O)N[C@@H](CC(C)C)C(=O)NCC(=O)N[C@@H](Cc1ccccc1)C(=O)O (Ac-C(X1)LGF-OH) | 4.55
8 | CC(=O)N[C@@H](CSCC1=C(C)C=C2C(=O)[C@](C)(O)C3(CC3)C(C)=C21)C(=O)N[C@@H](CC(C)C)C(=O)N[C@@H](CC(C)C)C(=O)N[C@@H](Cc1ccccc1)C(=O)O (Ac-C(X1)LLF-OH) | < 4.40
9 | CC(=O)N[C@@H](CSCC1=C(C)C=C2C(=O)[C@](C)(O)C3(CC3)C(C)=C21)C(=O)N[C@@H](CC(C)C)C(=O)N[C@@H](CC(C)C)C(=O)N[C@@H](CC(C)C)C(=O)O (Ac-C(X1)LLL-OH) | 4.61
10 | CC1=CC2=C(C)C3(CC3)[C@@](C)(O)C(=O)C2=C1 [ACYLFULVENE] | 6.46
11 | CC1=C(CO)C2=C(C)C3(CC3)[C@@](C)(O)C(=O)C2=C1 [IROFULVEN] | 8.40
